Only some compounds are listed: those with a hit (about 2.3% of all), similar ones and a draw of the others.
TRPC4 PAM: TRPC4 (mouse) allosteric potentiation; Q9QUQ5; HEK293 TRPC4beta/mu-opioid, DAMGO EC20, Fluo-4 Ca2+ flux; hits give high values; B-score at 10 µM; 0.42% of 310,000 active; AID 2227;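 active means B-score of calcium response area above 5 SD of library B-scores, with initial fluorescence ratio within 5 SD of library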;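 further: B-score of integrated fluorescence ratio over time as area under calcium response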
TRPC4 agonist: TRPC4 (mouse) channel activation | Q9QUQ5 | HEK293 TRPC4beta/mu-opioid, Fluo4 calcium fluorescence; hits give high values | B-score at 10 µM | 0.49% of 310,000 active;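 active means B-score above 5 SD of library B-scores, and initial fluorescence ratio not above library mean plus 5 SD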;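 further: positive B-score marks a calcium rise read as TRPC4 activation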
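Assay system – TRPC4beta and mu-opioid receptor HEK293 stable cells · Measured by – Fluo4 fluorescence, kinetic · Schedule – dye loading 45 min room temperature, 110 s kinetic read · Read-out – B-scored integrated calcium fluorescence ratio · Controls – buffer and maximal DAMGO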
TRPC6 act: activates the mouse TRPC6 cation channel | 0.13% of 310,000 active | HEK293-TRPC6 membrane potential dye fluorescence; hits give high values | B-score at 10 µM | Q61143 | AID 2550;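 active means B-score of the integrated fluorescence ratio above library mean plus 3 SD, and starting fluorescence ratio within library mean plus 5 SD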;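 further: higher score means more depolarization so channel activation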
Target sequence (Q61143 whole entry, looked up): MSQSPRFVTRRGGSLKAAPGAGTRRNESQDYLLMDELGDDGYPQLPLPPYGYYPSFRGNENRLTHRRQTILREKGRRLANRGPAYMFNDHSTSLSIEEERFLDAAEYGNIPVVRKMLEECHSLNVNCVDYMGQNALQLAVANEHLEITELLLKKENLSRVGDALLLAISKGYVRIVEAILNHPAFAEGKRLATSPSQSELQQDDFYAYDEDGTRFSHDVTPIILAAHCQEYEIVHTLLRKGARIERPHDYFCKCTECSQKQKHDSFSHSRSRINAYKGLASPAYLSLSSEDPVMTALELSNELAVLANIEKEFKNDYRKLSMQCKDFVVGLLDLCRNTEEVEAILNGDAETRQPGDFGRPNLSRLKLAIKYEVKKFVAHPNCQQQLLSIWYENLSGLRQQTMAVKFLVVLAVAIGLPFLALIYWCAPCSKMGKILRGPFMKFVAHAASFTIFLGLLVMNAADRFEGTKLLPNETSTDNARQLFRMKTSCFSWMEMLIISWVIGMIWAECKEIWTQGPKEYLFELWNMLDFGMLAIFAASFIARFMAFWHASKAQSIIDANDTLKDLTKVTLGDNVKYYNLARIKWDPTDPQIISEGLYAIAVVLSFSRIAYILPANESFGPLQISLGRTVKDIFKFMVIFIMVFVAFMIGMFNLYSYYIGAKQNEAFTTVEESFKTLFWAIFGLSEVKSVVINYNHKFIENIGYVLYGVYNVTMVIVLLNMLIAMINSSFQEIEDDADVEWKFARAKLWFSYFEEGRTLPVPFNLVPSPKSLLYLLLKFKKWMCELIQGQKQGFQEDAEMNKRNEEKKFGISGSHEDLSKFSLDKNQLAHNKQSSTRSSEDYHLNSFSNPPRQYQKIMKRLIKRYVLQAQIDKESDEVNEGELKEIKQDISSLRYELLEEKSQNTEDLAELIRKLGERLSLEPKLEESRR
TRPC4 inh: TRPC4 (mouse) channel inhibition. Q9QUQ5. HEK293 TRPC4beta/mu-opioid, DAMGO-evoked Fluo4 calcium flux; hits give low values. B-score at 10 µM. 0.39% of 300,000 active;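 active means B-score over 3 SD under the library average, no early fluorescence shift, positive overall ratio signal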
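Material: HEK293 cells with stable TRPC4beta plus mu-opioid receptor expression; probe or stimulus: DAMGO in two steps, submaximal then maximal; technique: Fluo4 calcium fluorescence by kinetic imaging, 5 s 1 Hz baseline; measure: integrated fluorescence ratio relative to baseline, converted to per-well B score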
TRPC6 inh: mouse TRPC6 channel inhibition; HEK293-TRPC6, membrane potential dye, ACh-evoked depolarization; hits give low values; B-score at 10 µM; Q61143; 1.1% of 310,000 active;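 active means B-score under library mean minus 3 SD, initial fluorescence not abnormally high, positive integrated signal ratio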;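 further: B-score derived from integrated fluorescence ratio over the kinetic read; more negative B-score means stronger inhibition of depolarization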
Starred values were filed as active, the others as inactive; i = inactive; . = not tested or not shown.

SMILES	TRPC4 PAM	TRPC4 agonist	TRPC6 act	TRPC4 inh	TRPC6 inh
CC(=O)Nc1cccc(C(=O)NCC2(N3CCCCC3)CCCCC2)c1	i	i	i	-6*	i
COCC(=O)N1CCC(Oc2ccc(C(=O)N3CCN(C)C[C@@H]3C(C)C)cc2)CC1	i	i	i	i	i
CN(CCNC(=O)C1CCN(c2ncnc3c2nc2n3CCCCC2)CC1)Cc1ccccc1	i	i	i	i	i
Cn1c(=O)c2c(nc(CN3CCN(C(c4ccccc4)c4ccccc4)CC3)n2CCCO)n(C)c1=O	13*	i	i	i	i
CCN1CCN(c2ncc(C(=O)Nc3c(F)cc(F)cc3Br)c3ccccc23)CC1	i	i	i	i	i
Cc1oc(-c2ccc(Cl)cc2)nc1CS(=O)CC(=O)NCCCN1CC(C)CC(C)C1 (stereo not drawn)	i	54*	i	i	i
COc1ccc(F)cc1CN1CCN(C(=O)CCC(=O)Nc2nnc(C(C)C)s2)CC1	i	69*	i	i	i
Nc1nc2ccccc2n1CCOc1ccc(Br)cc1	i	i	i	i	i
CCc1nc(CN2CCCC(C(=O)c3ccc4c5c(cccc35)CC4)C2)c(C)[nH]1 (stereo not drawn)	i	116*	i	i	i
COc1cc(CNC2CCCC2)c(Br)cc1OC1CCCC1	i	i	i	-7*	i
CCC(C)NS(=O)(=O)c1cc2c3c(c1)CCN3C(=O)CC2 (stereo not drawn)	i	i	i	i	i
COc1ccc(C(=O)NNC(=S)NC(=O)C(C)(C)C)cc1	i	225*	i	i	i
Cc1ccccc1/C(N)=N/OC(=O)c1cccs1	i	i	i	i	i
CCC1(c2ccc(F)cc2)NC(=O)N(CC(=O)c2cc(C)n(C3CC3)c2C)C1=O (stereo not drawn)	16*	54*	i	i	i
CCN(CC)CCN(Cc1cc2ccc(C)cc2[nH]c1=O)C(=S)Nc1ccccc1C(=O)OC	i	i	i	-6*	i
CCCCC(=O)NC(=S)NNC(=O)c1ccc(Cl)cc1Cl	i	165*	i	i	i
COc1cc(C2NC(=O)NC(C)=C2[N+](=O)[O-])cc(OC)c1OC (stereo not drawn)	i	i	i	i	i
O=C(CCNC(=O)c1ccccc1Cl)NCCc1ccc(C(F)(F)F)cc1	i	i	i	i	i
CCCN(CC1CCCO1)C(=O)CCc1nnc(CCc2ccc(OC)cc2)o1 (stereo not drawn)	i	i	i	i	i
Cc1ccc(N2CCN(C(=O)c3ccccc3F)CC2)c(C)c1	i	i	i	-7*	i
O=C(O)c1cccc(Cn2c(Cl)c(/C=N/NC(=O)c3ccco3)sc2=O)c1	i	i	i	i	i
CCCCCC(=O)NNC(=S)NC(=O)c1cccc([N+](=O)[O-])c1	i	60*	i	i	i
COCCCN1CC(=O)N2C(c3ccccc3)c3[nH]c4ccccc4c3C[C@H]2C1=O (stereo partly drawn)	i	i	i	i	i
Cc1ccc(C)c(Nc2cc(C)nc3ccccc23)c1	i	i	i	i	i
Cc1[nH]n2c(=O)cc(-c3ccc([N+](=O)[O-])cc3)nc2c1-c1ccccc1	i	i	i	-5*	i
SMILES	TRPC4 PAM	TRPC4 agonist	TRPC6 act	TRPC4 inh	TRPC6 inh
O/N=C/c1cn(-c2ccccc2)nc1-c1ccc2c(c1)OCCO2	24*	i	i	i	i
Cc1ccc(C(=O)NC(=S)Nc2c(C)ccc3nsnc23)cc1	i	i	i	-5*	i
O=C(NC1CC1)c1ccc(N2CCCCC2)c([N+](=O)[O-])c1	i	i	i	i	i
Cc1ccc([N+](=O)[O-])cc1S(=O)(=O)NCCc1c(C)[nH]c2c(C)cccc12	i	i	i	i	i
CCOc1ccc(OCCC(=O)NNC(=O)c2ccccc2Cl)cc1	i	i	i	i	i
N=c1n(Cc2ccccc2)c2ccccc2n1CC(O)COc1ccc(Cl)cc1Cl (stereo not drawn)	12*	i	i	i	i
CCOC(=O)c1ccc(NC(=O)CN(C)S(=O)(=O)c2ccc(Br)s2)cc1	i	i	i	i	i
CC1=NN(c2ccccc2)C(=O)/C1=C\C=C1\N(C)c2ccccc2C1(C)C	i	58*	i	i	i
CCOC(=O)c1c(C)n(C)c2ccc(OCC(O)CN3CCN(C)CC3)cc12 (stereo not drawn)	i	i	i	i	i
Cc1nnc(SCC(=O)Nc2ccc(F)cc2F)n(N)c1=O	i	i	i	i	i
COc1ccc(C)cc1S(=O)(=O)NCCN1CCOCC1	i	i	i	i	i
CCC(=O)NCCc1cc2ccc(C)c(C)c2[nH]c1=O	i	i	i	i	i
O=c1[nH]c(CN2CCN(c3ccc([N+](=O)[O-])cc3)CC2)nc2ccsc12	i	i	i	i	i
O=C(C1=C[C@@H](c2ccc(C(F)(F)F)cc2)C[C@@H](OCCCCO)O1)N1CCOCC1	i	i	i	i	i
COc1cccc(/C=C2\SC(=S)N(NS(=O)(=O)c3ccc(C)cc3)C2=O)c1OC	i	i	i	-6*	i
Cc1cccc(-n2cc(-c3ccccc3)c3c(NN4CCOCC4)ncnc32)c1	14*	i	i	i	i
CCOC(=O)C1CSC(CC(=O)Nc2ccc(OC(F)(F)F)cc2)C(=O)N1 (stereo not drawn)	i	i	i	i	i
O=C(c1ccco1)N1CCCC(c2nc3c(nnn3Cc3ccc(Cl)cc3Cl)c(=O)[nH]2)C1 (stereo not drawn)	i	i	i	i	i
S=C(NCCc1ccccc1)NCC(c1ccco1)N1CCCCC1 (stereo not drawn)	i	60*	i	i	i
Nc1[nH]nc2ncc3cc4ccccc4nc3c12	i	i	i	i	i
NC(=Nc1ccccc1)NC(=O)c1nc(Cl)c(N)nc1N	i	i	i	i	i
S=C(NCCc1ccccc1)Nc1ccc(Br)cn1	11*	i	i	i	i
Cc1sc2ncnc(NCC(c3ccccc3)N(C)C)c2c1C (stereo not drawn)	i	218*	i	i	i
O=c1c(C=NCCN2CCNCC2)c(-c2ccccc2)[nH]n1-c1ccc([N+](=O)[O-])cc1	i	i	i	i	-6.6*
CNCCOc1ccccc1-c1ccccc1	i	i	i	i	i
CCCCC(=O)NS(=O)(=O)c1ccc(N=NN2CCOCC2)cc1	i	i	i	i	i
